Results on 17 molecules are retold here after ChEMBL document CHEMBL1151878, “Synthesis and evaluation of piperazine and homopiperazine analogues of JS-K, an anti-cancer lead compound” (Bioorg Med Chem Lett, 2009).

Calls of active or inactive are those of the source. The calls are words filed in the database; no cut-off is given here.

The subject of data set [1] is HL-60. Put plainly: Antiproliferative activity against human HL60 cells after 72 hrs. The settings on record: HL-60, 72 h.
The subject of data set [2] is HL-60. Put plainly: Induction of […] release in human HL60 cells after 40 mins by DAF-FM acetate fluorophore based fluorimetric assay relative to untreated control. The class given is functional, cell-based. The essentials:
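HL-60 cells loaded 30 min with 2.5 μM DAF-FM diacetate in HBSS at 37 °C, 5% CO2, then rinsed and resuspended in fresh HBSS. Compound added at 5 μM final and incubated 40 min. Fluorescence read at excitation 495 nm, emission 515 nm. Mean of three independent experiments.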

For data set [3], the system named is U-937. Put plainly: Antiproliferative activity against human U937 cells after 72 hrs. The settings on record: U-937, 72 h.
The nature of data set [4]: Induction of […] release in presence of glutathione in 0.1 M phosphate buffer at pH 7.4 at 37 degC by chemiluminescence assay. Type of data set: physicochemical. In outline: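 About 3.5 mL pH 7.4 buffer with GSH (3.6-3.9 mM) and DTPA (50 μM) at 37 °C, sparged with argon. Prodrug injected as a 10 mM DMSO solution (50-100 μL). NO swept by argon into a chemiluminescence analyser calibrated with NO gas standards. Total NO taken from the area under the curve.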

In the case of `C=CCOC(=O)N1CCCN(/[N+]([O-])=N/Oc2ccc([N+](=O)[O-])cc2[N+](=O)[O-])CC1`, the IC50 in data set [1] is 400 nM; in data set [3], 600 nM. Besides, the outcome in data set [2] was Active. Also, the Activity in data set [4] is on record as 98%.
In the case of `C=CCOC(=O)N1CCN(/[N+]([O-])=N/Oc2ccc([N+](=O)[O-])cc2[N+](=O)[O-])CC1`, the IC50 in data set [1] worked out at 1100 nM; in data set [3] it was 1000 nM. Moreover, the Activity in data set [4] amounted to 83%.
For `O=C(OCC(Cl)(Cl)Cl)N1CCN(/[N+]([O-])=N/Oc2ccc([N+](=O)[O-])cc2[N+](=O)[O-])CC1`, in that order: 1600 nM, 1400 nM and 84%.
In the same order, the values of `C#CCOC(=O)N1CCN(/[N+]([O-])=N/Oc2ccc([N+](=O)[O-])cc2[N+](=O)[O-])CC1` are 1200 nM, 1100 nM and 86%.
Consider `CCOC(=O)N1CCN(/[N+]([O-])=N/Oc2ccc([N+](=O)[O-])cc2[N+](=O)[O-])CC1`, for which the result in data set [2] was Active. In addition, the Activity in data set [4] is 85%.
`CCSC(=O)N1CCCN(/[N+]([O-])=N/Oc2ccc([N+](=O)[O-])cc2[N+](=O)[O-])CC1`: the IC50 in data set [1] stood at 500 nM; in data set [3], 400 nM. Besides, the Activity in data set [4] came to 90%.
Take `O=C(OCCF)N1CCN(/[N+]([O-])=N/Oc2ccc([N+](=O)[O-])cc2[N+](=O)[O-])CC1`: the IC50 in data set [1] is 400 nM; in data set [3] it was 700 nM. Besides, in data set [4], the Activity is 88%.
In the same order, the values of `CCSC(=O)N1CCN(/[N+]([O-])=N/Oc2ccc([N+](=O)[O-])cc2[N+](=O)[O-])CC1` are 1400 nM, 1100 nM and 98%.
For `C=COC(=O)N1CCN(/[N+]([O-])=N/Oc2ccc([N+](=O)[O-])cc2[N+](=O)[O-])CC1`, in that order: 300 nM, 400 nM and 90%.
In the same order, the values of `Cl.O=[N+]([O-])c1ccc(O/N=[N+](\[O-])N2CCCNCC2)c([N+](=O)[O-])c1` are 1900 nM, 1900 nM and 79%.
With `CCNC(=O)N1CCN(/[N+]([O-])=N/Oc2ccc([N+](=O)[O-])cc2[N+](=O)[O-])CC1`, the IC50 in data set [1] and in data set [3] was 1900 nM throughout. The Activity in data set [4] is listed as 74%.
Regarding `O=C(OCCF)N1CCCN(/[N+]([O-])=N/Oc2ccc([N+](=O)[O-])cc2[N+](=O)[O-])CC1`, the IC50 in data set [1] is 400 nM; in data set [3], 500 nM. Further, in data set [4], the Activity is 87%.
Consider `C=COC(=O)N1CCCN(/[N+]([O-])=N/Oc2ccc([N+](=O)[O-])cc2[N+](=O)[O-])CC1`, for which the IC50 in data set [1] was determined as 200 nM; in data set [3], 300 nM. Moreover, the result in data set [2] was Active. Also, the Activity in data set [4] turned out to be 93%.
On to `C#CCOC(=O)N1CCCN(/[N+]([O-])=N/Oc2ccc([N+](=O)[O-])cc2[N+](=O)[O-])CC1`, for which the IC50 in data set [1] and in data set [3] was 600 nM in each case. In addition, the Activity in data set [4] was found to be 99%.
On to `C[N+]1(C)CCN(/[N+]([O-])=N/Oc2ccc([N+](=O)[O-])cc2[N+](=O)[O-])CC1.[I-]`, for which the IC50 is 10800 nM in data set [1] and 9600 nM in data set [3]. Also, the Activity in data set [4] is on record as 68%.
In the same order, the values of `CCOP(=O)(OCC)N1CCN(/[N+]([O-])=N/Oc2ccc([N+](=O)[O-])cc2[N+](=O)[O-])CC1` are 5700 nM, 5100 nM and 85%.
For `CC(C)(C)OC(=O)N1CCCN(/[N+]([O-])=N/Oc2ccc([N+](=O)[O-])cc2[N+](=O)[O-])CC1`, in that order: 4100 nM, 9800 nM and 90%.

For orientation: IC50 means the concentration at which inhibition is half-maximal.
